Experimental data as given in ChEMBL document CHEMBL3244340, “Antineoplastic agents. 1. Synthesis and antineoplastic activities of chloroethyl- and methylnitrosourea analogues of thymidine” (J Med Chem, 1978).

What was measured:
[1] = Alkylating activity of the compound relative to 1,3-bis-(2-chloroethyl)-1-nitrosourea; assay type: physicochemical
[2] = Carbamoylating activity of the compound at 5 umol by liquid scintillation spectrometry in presence of [14C]-lysine relative to 1,3-bis-(2-chloroethyl)-1-nitrosourea; assay type: physicochemical
L1210 = assay: Cytotoxicity against mouse L1210 cells after 72 hrs by coulter counter analysis; assay type: functional; conditions: L1210, 72 h, read-out: ED50 (the source's name)
Outline: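 Murine L1210 leukemia cells grown in suspension in Fischer's medium with 10% horse serum, 37 °C. Cells exposed to nitrosoureas for 72 h, then counted by Coulter counter, two independent samples in duplicate per concentration. ED50 (concentration inhibiting growth by 50%) estimated from dose-response curves pooled from at least three separate experiments.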

Row | SMILES | fold change (FC) [1] | fold change (FC) [2] | EC50 (L1210) [µM]
1 | Cc1cn([C@H]2C[C@H](O)[C@@H](CNC(=O)N(CCCl)N=O)O2)c(=O)[nH]c1=O | 0.47 | 1.6 | 6.6
2 | Cc1cn([C@H]2C[C@H](O)[C@@H](CN(N=O)C(=O)NCCCl)O2)c(=O)[nH]c1=O | 0.06 | 1.6 | 4.2
3 | Cc1cn([C@H]2C[C@H](O)[C@@H](CNC(=O)N(C)N=O)O2)c(=O)[nH]c1=O | 0.05 | 1 | 95
4 | Cc1cn([C@H]2C[C@H](NC(=O)N(CCCl)N=O)[C@@H](CO)O2)c(=O)[nH]c1=O | 2.1 | 0.9 | 1.5
5 | Cc1cn([C@H]2C[C@H](NC(=O)N(C)N=O)[C@@H](CO)O2)c(=O)[nH]c1=O | 0.05 | 0.9 | 1
6 | O=NN(CCCl)C(=O)NCCCl [CARMUSTINE] |  |  | 4
